Blank lines part the entries; values can stand above or below the molecule they belong to.
Columns and labels:
[1] = system: MCF7; test: Cytotoxicity against human MCF7 cells after 72 hrs by MTT assay; assay type: functional, cell-based; details: MCF7, 72 h
Outline: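 MCF-7 cells exposed to compound for 72 h and read by MTT. At least six replicate wells per assay, run on three separate occasions. IC₅₀ given as mean with standard deviation.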

[2] = Apparent permeability from apical to basolateral side in human Caco2 cells at 10 uM after 90 mins by LC-MS/MS analysis; assay type: ADME, cell-based, Caco-2; details: Caco-2
[3] = system: A2780; test: Cytotoxicity against human A2780 cells at 1 uM after 72 hrs by MTT assay; assay type: functional; details: A2780, 72 h, read-out: GI
Outline: (§1)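 Cells plated at 2000–5000/well, attached overnight at 37 °C. DMSO stocks (100 mM) serially diluted in medium to a final 1 µM, tested in duplicate wells. Exposure 72 h at 37 °C, 5% CO₂. MTT (5 mg/mL, 10 µL) added for 4 h. Lysis in 10% SDS / 5% isopropanol / 0.012 N HCl, then OD read at 580–680 nm.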

[4] = system: HT-29; test: Cytotoxicity against human HT-29 cells at 1 uM after 72 hrs by MTT assay; assay type: functional; details: HT-29, 72 h, read-out: GI; outline: as §1
[5] = system: HL-60; test: Cytotoxicity against human HL60 cells at 1 uM after 72 hrs by MTT assay; assay type: functional; details: HL-60, 72 h, read-out: GI; outline: as §1
[6] = system: HeLa; test: Cytotoxicity against human HeLa cells at 1 uM after 72 hrs by MTT assay; assay type: functional; details: read-out: GI; outline: as §1
[7] = system: MCF7; test: Cytotoxicity against human MCF7 cells at 1 uM after 72 hrs by MTT assay; assay type: functional; details: MCF7, 72 h, read-out: GI; outline: as §1
[8] = system: DU-145; test: Cytotoxicity against human DU145 cells at 1 uM after 72 hrs by MTT assay; assay type: functional; details: DU-145, 72 h, read-out: GI; outline: as §1
[9] = system: NCI-H460; test: Cytotoxicity against human NCI-H460 cells at 1 uM after 72 hrs by MTT assay; assay type: functional; details: NCI-H460, 72 h, read-out: GI; outline: as §1
[10] = system: A-375; test: Cytotoxicity against human A375 cells at 1 uM after 72 hrs by MTT assay; assay type: functional; details: A-375, 72 h, read-out: GI
Outline: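 Cells plated at 2000–5000/well, attached overnight at 37 °C. DMSO stocks (100 mM) serially diluted in medium to a final 1 µM, tested in duplicate wells. MTT (5 mg/mL, 10 µL) added for 4 h. Lysis in 10% SDS / 5% isopropanol / 0.012 N HCl, then OD read at 580–680 nm.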

Structure (SMILES): CO[C@H]1C(=O)[C@]2(C)[C@@H](OC)C[C@H]3OC[C@@]3(OC(C)=O)[C@H]2[C@H](OC(=O)c2ccccc2)[C@]23OC(=O)O[C@H]2[C@H](OC(=O)[C@H](O)[C@@H](NC(=O)OC(C)(C)C)c2ccccn2)C(C)=C1C3(C)C
IC50 [1]: 3.4 nM
Papp A→B at 1.5 h, 10 µM [2]: 36.6 nm/s

Structure (SMILES): CO[C@H]1C(=O)[C@]2(C)[C@@H](OC)C[C@H]3OC[C@@]3(OC(C)=O)[C@H]2[C@H](OC(=O)c2ccccc2)[C@]23OC(=O)O[C@H]2[C@H](OC(=O)[C@H](O)[C@H](CC(C)C)NC(=O)OC(C)(C)C)C(C)=C1C3(C)C
IC50 [1]: 4.04 nM
Papp A→B at 1.5 h, 10 µM [2]: 25.7 nm/s

Structure (SMILES): CO[C@H]1C[C@H]2OC[C@@]2(OC(C)=O)[C@H]2[C@H](OC(=O)c3ccccc3)[C@]34OC(=O)O[C@H]3[C@H](OC(=O)[C@H](O)[C@@H](NC(=O)OC(C)(C)C)c3ccccn3)C(C)=C([C@@H](OC(=O)N(C)C)C(=O)[C@]12C)C4(C)C
IC50 [1]: 14.3 nM
Papp A→B at 1.5 h, 10 µM [2]: 46.8 nm/s

Structure (SMILES): CO[C@H]1C[C@H]2OC[C@@]2(OC(C)=O)[C@H]2[C@H](OC(=O)c3ccccc3)[C@]34OC(=O)O[C@H]3[C@H](OC(=O)[C@H](O)[C@H](CC(C)C)NC(=O)OC(C)(C)C)C(C)=C([C@@H](OC(=O)N(C)C)C(=O)[C@]12C)C4(C)C
IC50 [1]: 6.44 nM
Papp A→B at 1.5 h, 10 µM [2]: 10.7 nm/s

Structure (SMILES): COC(=O)O[C@H]1C(=O)[C@]2(C)[C@@H](OC)C[C@H]3OC[C@@]3(OC(C)=O)[C@H]2[C@H](OC(=O)c2ccccc2)[C@]23OC(=O)O[C@H]2[C@H](OC(=O)[C@H](O)[C@@H](NC(=O)OC(C)(C)C)c2ccccc2)C(C)=C1C3(C)C
IC50 [1]: 3.24 nM
Papp A→B at 1.5 h, 10 µM [2]: < 14.3 nm/s

Structure (SMILES): CO[C@H]1C(=O)[C@]2(C)[C@@H](OC(=O)N(C)C)C[C@H]3OC[C@@]3(OC(C)=O)[C@H]2[C@H](OC(=O)c2ccccc2)[C@]23OC(=O)O[C@H]2[C@H](OC(=O)[C@H](O)[C@@H](NC(=O)OC(C)(C)C)c2ccccc2)C(C)=C1C3(C)C
inhibition of growth at 1 µM [3]: 95.9%
inhibition of growth at 1 µM [4]: 87.4%
inhibition of growth at 1 µM [5]: 97.5%
IC50 [1]: 15.4 nM
inhibition of growth at 1 µM [6]: 100%
Papp A→B at 1.5 h, 10 µM [2]: < 16.7 nm/s
inhibition of growth at 1 µM [7]: 84.7%
inhibition of growth at 1 µM [8]: 90.7%
inhibition of growth at 1 µM [9]: 86.2%
inhibition of growth at 1 µM [10]: 93.1%

Structure (SMILES): CO[C@H]1C(=O)[C@]2(C)[C@@H](OC(=O)N(C)C)C[C@H]3OC[C@@]3(OC(C)=O)[C@H]2[C@H](OC(=O)c2ccccc2)[C@]23OC(=O)O[C@H]2[C@H](OC(=O)[C@H](O)[C@@H](NC(=O)OC(C)(C)C)c2ccccn2)C(C)=C1C3(C)C
IC50 [1]: 18.2 nM
Papp A→B at 1.5 h, 10 µM [2]: 24.6 nm/s

Structure (SMILES): COC(=O)O[C@H]1C[C@H]2OC[C@@]2(OC(C)=O)[C@H]2[C@H](OC(=O)c3ccccc3)[C@]34OC(=O)O[C@H]3[C@H](OC(=O)[C@H](O)[C@@H](NC(=O)OC(C)(C)C)c3ccccc3)C(C)=C([C@@H](OC)C(=O)[C@]12C)C4(C)C
IC50 [1]: 3.84 nM
Papp A→B at 1.5 h, 10 µM [2]: 39.3 nm/s

Papp A→B at 1.5 h, 10 µM [2]: 37.3 nm/s
Structure (SMILES): CO[C@H]1C(=O)[C@]2(C)[C@@H](OC)C[C@H]3OC[C@@]3(OC(C)=O)[C@H]2[C@H](OC(=O)c2ccccc2)[C@]2(O)C[C@H](OC(=O)[C@H](O)[C@@H](NC(=O)OC(C)(C)C)c3ccccc3)C(C)=C1C2(C)C [CABAZITAXEL]
inhibition of growth at 1 µM [3]: 93.8%
inhibition of growth at 1 µM [4]: 87.2%
inhibition of growth at 1 µM [5]: 97.8%
inhibition of growth at 1 µM [6]: 98.2%
inhibition of growth at 1 µM [7]: 88.5%
inhibition of growth at 1 µM [8]: 83.1%
inhibition of growth at 1 µM [9]: 79.8%
inhibition of growth at 1 µM [10]: 97%

Papp A→B at 1.5 h, 10 µM [2]: 5.8 nm/s
Structure (SMILES): CC[C@H]1OC(=O)[C@H](C)[C@@H](O[C@H]2C[C@@](C)(OC)[C@@H](O)[C@H](C)O2)[C@H](C)[C@@H](O[C@@H]2O[C@H](C)C[C@H](N(C)C)[C@H]2O)[C@](C)(O)C[C@@H](C)C(=O)[C@H](C)[C@@H](O)[C@]1(C)O [ERYTHROMYCIN]
